Results collected from several papers.
Compare with care: the assays were run in different laboratories.
Matrix: Caco-2

SMILES | setting | quantity | value
C/N=c1\nc(-c2ccccc2)n(-c2ccccc2)s1 | 20 µM, 95 min | Papp B→A | 37.4 ×10⁻⁶ cm/s
CC[C@@]1(O)C(=O)OCc2c1cc1n(c2=O)Cc2cc3ccccc3nc2-1 | 105 min | Papp B→A | ~3.5 ×10⁻⁶ cm/s
C=C(CCC=C(C)C)[C@H]1CC[C@]2(C)[C@@H]1[C@H](O)C[C@@H]1[C@@]3(C)C[C@@H](O)[C@H](O[C@@H]4O[C@H](CO)[C@@H](O)[C@H](O)[C@H]4O[C@@H]4O[C@H](CO)[C@@H](O)[C@H](O)[C@H]4O)C(C)(C)[C@@H]3CC[C@]12C | 1 mg/mL, pH 7.4 | Papp | 3.56 ×10⁻⁶ cm/s
C[C@H]1O[C@@H](O[C@H]2[C@@H](O)C[C@H](O[C@H]3[C@@H](O)C[C@H](O[C@H]4CC[C@@]5(C)[C@H](CC[C@@H]6[C@@H]5C[C@@H](O)[C@]5(C)[C@@H](C7=CC(=O)OC7)CC[C@]65O)C4)O[C@@H]3C)O[C@@H]2C)C[C@H](O)[C@@H]1O | 10 µM, 1 h, pH 7.4 | Papp B→A | 22.8 ×10⁻⁶ cm/s
C=CCc1ccc(O)c(-c2cc(CC=C)ccc2O)c1 | 0.05 mg/mL, 4 h, pH 7.4 | Papp A→B | 9 ×10⁻⁶ cm/s
CC(C)NCC(O)COc1cccc2ccccc12 (stereo not shown) | 1 h, pH 7.4 | Papp A→B | 21.8 ×10⁻⁶ cm/s
O=C(CCCN1CCC2(CC1)C(=O)NCN2c1ccccc1)N(CC1CCCCC1)c1ccccc1 | – | Papp A→B | 2.83 ×10⁻⁶ cm/s
NC[C@H]1O[C@@H](O[C@@H]([C@H](NCCCC(=O)NCc2ccc(N3CCC(Oc4ccc(OC(F)(F)F)cc4)CC3)cc2)C(N)=O)[C@H]2O[C@@H](n3ccc(=O)[nH]c3=O)C(O)C2O)[C@H](O)[C@@H]1O (stereo partly shown) | – | Papp | < 1 ×10⁻⁶ cm/s
COc1cc2c(c(OC)c1OC)-c1ccc(OC)c(=O)cc1[C@@H](NC(C)=O)CC2 | – | Papp B→A | 4.9 ×10⁻⁶ cm/s
COC(=O)N[C@H](C(=O)NN(CCC[C@@]1(Cc2ccccc2)C(=O)N([C@H]2c3ccccc3C[C@H]2O)C[C@H]1O)Cc1ccc(Br)cc1)C(C)(C)C | 10 µM, 1 h, pH 7.4 | Papp A→B | > 20 ×10⁻⁶ cm/s
N=c1c2c(-c3ccccc3)c(-c3ccccc3)n(Cc3ccccc3)c2ncn1[C@H]1CC[C@H](O)CC1 | 3 µM, 2 h, pH 7.4 | Papp B→A | 2 ×10⁻⁶ cm/s
C[C@]12C[C@@H](O)[C@H]3[C@@H](CC[C@]4(O)C[C@@H](O)C[C@@H](O)[C@]34CO)[C@@]1(O)CC[C@@H]2c1cn(Cc2ccccc2)nn1 | 40 min, pH 6.5 | Papp B→A | 0.14 ×10⁻⁶ cm/s
COc1ccc2c(c1)[C@]13CCCC[C@@H]1[C@H](C2)N(C)CC3 | 10 µM, pH 6.5 | Papp B→A | 69.6 ×10⁻⁶ cm/s
